What is called IC50 is the concentration that inhibits the measured activity by half. As usually defined, the EC50 is the concentration at which the effect is half-maximal.

Here are results for twelve compounds from ChEMBL document CHEMBL1157820, “Vaccinia virus virulence factor N1L is a novel promising target for antiviral therapeutic intervention” (J Med Chem, 2010).

The structures appear in SMILES notation. Active and inactive are the calls of the source. The rule behind the calls is not given here.

The target of data set [1] is T1, N1L (Vaccinia virus, UniProt Q49PX0).
T1 sequence (Q49PX0 whole entry): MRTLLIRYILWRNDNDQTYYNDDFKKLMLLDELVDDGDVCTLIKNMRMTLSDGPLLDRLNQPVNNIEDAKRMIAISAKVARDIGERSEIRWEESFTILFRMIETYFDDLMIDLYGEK
Briefly: Displacement of FITC-conjugated BH3-Bak peptide from 1 uM Vaccinia virus recombinant N1L expressed in Escherichia coli BL21 (DE3) by fluorescence polarization assay. Further details: species or system Orthopoxvirus vaccinia. A digest of the protocol:
(§1)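 Fluorescence polarization competition: N1L or Bcl-XL incubated with 10 nM BH3-Bak peptide and titrated ligand. Bcl-XL run on the same plate as N1L. N1L tested at several concentrations, none below 500 nM. Normalized polarization vs log ligand fit to a variable-slope dose-response curve for competitive IC50.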

For data set [2], the target named is T1, N1L. The data set can be described thus: Displacement of FITC-conjugated BH3-Bak peptide from 0.5 uM Vaccinia virus recombinant N1L expressed in Escherichia coli BL21 (DE3) by fluorescence polarization assay. Further details: species or system Orthopoxvirus vaccinia. In short, it runs like this: as §1
For orientation: In fluorescence polarisation assays a small probe gives low polarisation when free and higher when bound to something large.

In data set [3] the target is T1, N1L. The data set can be described thus: Displacement of FITC-conjugated BH3-Bak peptide from Vaccinia virus recombinant N1L expressed in Escherichia coli BL21 (DE3) by fluorescence polarization assay. Further details: species or system Orthopoxvirus vaccinia. In short, it runs like this: as §1
Data set [4] has as its target N1L (Vaccinia virus) (UniProt Q49PX0). Briefly: Binding affinity to Vaccinia virus recombinant N1L expressed in Escherichia coli BL21 (DE3) assessed as effect on enthalpy of protein unfolding at 214 uM by differential scanning calorimetry. The settings on record: Orthopoxvirus vaccinia. In short, it runs like this:
(§2)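 Differential scanning calorimetry of recombinant N1L at 1.0 mg/ml (71 μM) in PBS with 2 or 5% DMSO, plus 214 μM compound, against a DMSO-only reference. Scanned at 1 K/min under 3.0 atm. Melting temperature (Tm) is taken from the peak, and enthalpy of unfolding (ΔH) from the area under the DSC peak.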

Another data set deals with Bcl-2-like protein 1 (Homo sapiens, UniProt Q07817). The data set can be described thus: Displacement of FITC-conjugated BH3-Bak peptide from human recombinant Bcl-XL expressed in Escherichia coli BL21 (DE3) by fluorescence polarization assay. A digest of the protocol:
as §1

Data set [5] concerns the target N1L (Vaccinia virus) (UniProt Q49PX0). Briefly: Binding affinity to Vaccinia virus recombinant N1L expressed in Escherichia coli BL21 (DE3) assessed as protein melting temperature at 214 uM by differential scanning calorimetry. The settings on record: Orthopoxvirus vaccinia. A digest of the protocol: as §2
For orientation: DSC measures the heat that a sample takes up or gives off during a temperature scan.

Data set [6] shares this target. Briefly: Destabilizing effect on Vaccinia virus recombinant N1L expressed in Escherichia coli BL21 (DE3) assessed as decrease in equilibrium constant of protein dimerization at 100 uM by analytical ultracentrifugation. The settings on record: Orthopoxvirus vaccinia. A digest of the protocol: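 Sedimentation equilibrium AUC of N1L in PBS at 0.45, 0.15 and 0.05 mg/ml, with 2% DMSO and compound at 50–100 μM. Spun at 20,000 rpm, 20 °C, 24 h. Data fit to a monomer–dimer or monomer–dimer–tetramer equilibrium model to obtain the dimerization KD.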

Data set [7] is described as follows: Displacement of FITC-conjugated BH3-Bim peptide from Vaccinia virus N-terminal GST-fused F1L expressed in Escherichia coli BL21 (DE3) by fluorescence polarization assay. Further details: species or system Orthopoxvirus vaccinia. In short, it runs like this:
(§3)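 Fluorescence polarization competition with 10 nM BH3-Bim peptide against F1L or Bcl-2, run alongside N1L, with titrated ligand and a variable-slope dose-response fit for IC50. F1L construct: residues 35–190 from vaccinia WR as N-terminal GST fusion, expressed in E. coli BL21(DE3) (500 μM IPTG, 20 °C, 18 h), finished on Superdex 200 in 20 mM Tris pH 8.0, 100 mM NaCl.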

For data set [8], the system named is Vaccinia virus. The data set can be described thus: Antiviral activity against GFP-expressing Vaccinia virus WR infected in human HT1080 cells after 2.5 days by fluorescence assay. It counts as functional, organism-based. The settings on record: Orthopoxvirus vaccinia, HT-1080, 60 h.
For data set [9], the system named is Vaccinia virus. Briefly: Antiviral activity against GFP-expressing Vaccinia virus WR infected in african green monkey CV1 cells after 2.5 days by fluorescence assay. The format is functional, organism-based. The settings on record: Orthopoxvirus vaccinia, CV-1, 60 h.
The target of data set [10] is N1L (Vaccinia virus) (UniProt Q49PX0). Briefly: Binding affinity to Vaccinia virus recombinant N1L expressed in Escherichia coli BL21 (DE3) assessed as protein melting temperature at 106 uM by differential scanning calorimetry. The settings on record: Orthopoxvirus vaccinia. In short, it runs like this: (§4)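 DSC at 1 K/min scan rate under 3.0 atm. Samples in PBS with 1.0 mg/ml (71 μM) N1L, 2 or 5% DMSO, and compound at 71, 106 or 214 μM; DMSO-only reference. Melting temperature and enthalpy of unfolding (area under peak) taken from thermograms.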

Data set [11] shares this target. The data set can be described thus: Binding affinity to Vaccinia virus recombinant N1L expressed in Escherichia coli BL21 (DE3) assessed as effect on enthalpy of protein unfolding at 106 uM by differential scanning calorimetry. The settings on record: Orthopoxvirus vaccinia. In short, it runs like this:
as §4

The nature of data set [12]: Cytotoxicity against african green monkey CV1 cells at >100 uM after 2.5 day by ATP lite assay. The settings on record: chlorocebus aethiops, cv-1, 60 h. It counts as cell-based.
In another data set the test system is HT-1080. The data set can be described thus: Cytotoxicity against human HT1080 cells at >100 uM after 2.5 day by ATP lite assay. It counts as cell-based. The settings on record: ht-1080, 60 h.
Data set [13] has as its target N1L (Vaccinia virus) (UniProt Q49PX0). The data set can be described thus: Binding affinity to Vaccinia virus recombinant N1L expressed in Escherichia coli BL21 (DE3) assessed as effect on enthalpy of protein unfolding at 71 uM by differential scanning calorimetry. The settings on record: Orthopoxvirus vaccinia. In short, it runs like this:
as §4

The target is the same in data set [14]. Briefly: Binding affinity to Vaccinia virus recombinant N1L expressed in Escherichia coli BL21 (DE3) assessed as protein melting temperature at 71 uM by differential scanning calorimetry. The settings on record: Orthopoxvirus vaccinia. In short, it runs like this: as §4
The target of data set [15] is Apoptosis regulator Bcl-2 (Homo sapiens, UniProt P10415). Briefly: Displacement of FITC-conjugated BH3-Bim peptide from human recombinant Bcl-2 expressed in Escherichia coli BL21 (DE3) by fluorescence polarization assay. In short, it runs like this: as §3
Data set [16] in a line: Therapeutic index, ratio of TC50 for human HT1080 cells to EC50 for GFP-expressing Vaccinia virus WR infected in human HT1080 cells. The format is cell-based, HT-1080. The settings on record: read-out: TI.
Data set [17] is described as follows: Therapeutic index, ratio of TC50 for african green monkey CV1 cells to EC50 for GFP-expressing Vaccinia virus WR infected in african green monkey CV1 cells. The settings on record: read-out: TI. The format is cell-based, CV-1.

Chain of Bcl-2-like protein 1 (Q07817 whole entry): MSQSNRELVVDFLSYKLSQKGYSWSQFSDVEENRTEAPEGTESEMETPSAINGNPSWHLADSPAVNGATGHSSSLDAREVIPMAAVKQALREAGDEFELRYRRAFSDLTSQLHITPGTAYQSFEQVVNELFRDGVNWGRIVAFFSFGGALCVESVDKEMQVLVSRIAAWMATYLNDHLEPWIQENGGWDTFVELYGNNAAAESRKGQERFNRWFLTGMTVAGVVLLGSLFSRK
Chain of Apoptosis regulator Bcl-2 (P10415 whole entry): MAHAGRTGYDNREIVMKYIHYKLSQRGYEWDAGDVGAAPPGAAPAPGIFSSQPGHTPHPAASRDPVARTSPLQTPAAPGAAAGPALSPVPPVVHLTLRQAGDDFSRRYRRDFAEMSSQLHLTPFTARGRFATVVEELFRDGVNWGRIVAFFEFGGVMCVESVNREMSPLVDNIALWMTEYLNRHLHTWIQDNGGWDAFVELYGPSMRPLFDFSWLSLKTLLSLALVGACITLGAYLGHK

As to `COc1cc(C(c2ccc(O)c(OC)c2)c2ccc(O)c(OC)c2)ccc1O`, the IC50 at N1L [1] was 12.4 µM; at N1L [2] it was 8.8 µM; on N1L [3], 8.8 µM.
`Oc1ccc(/C=C/c2cc(O)cc(O)c2)cc1` [RESVERATROL]: the results for the IC50 on N1L [1], at N1L [3] and at Bcl-2-like protein 1 were 21.9 µM, 21.9 µM and 190 µM, respectively. On N1L (Vaccinia virus) [4], the outcome was inactive. Also, the Tm at N1L (Vaccinia virus) [5] amounted to 54.2 °C.
On to `COc1cc(-c2ccc3cc(OC)c(OC)c(OC)c3c2)cc(OC)c1OC`, for which the IC50 at N1L [1] is 1.6 µM; on N1L [2], 0.9 µM; in [7], 1.7 µM; at N1L [3], 0.9 µM. The result on N1L (Vaccinia virus) [6] was Active. In addition, the half-maximal effective concentration (EC50) in the data set with Vaccinia virus [8] came out at 16.9 µM; in the data set with Vaccinia virus [9] it was 13.2 µM. In addition, the Tm on N1L (Vaccinia virus) [10] turned out to be 56.3 °C. For the same compound, the outcome at N1L (Vaccinia virus) [11] was inactive. For the same compound, the Activity entry (in [12]; in the data set with HT-1080) was “Non-toxic” each time.
As for `COc1cc(C(=N\c2ccccc2)/C(=N/c2ccccc2)c2cc(OC)c(OC)c(OC)c2)cc(OC)c1OC`, the IC50 on N1L [1] was found to be 3.5 µM; on N1L [2], 2.4 µM; on N1L [3], 2.4 µM.
Consider `COc1ccc(/C(=N/c2ccc(C)cc2)c2ccccc2)cc1`, for which the IC50 at N1L [1] and at N1L [3] was 1.7 µM throughout.
Regarding `COc1cc(C(c2ccccc2)c2ccccc2)c2ccccc2c1O`, the IC50 is 2 µM at N1L [1], 1.8 µM at N1L [2] and 1.8 µM on N1L [3]. The outcome at N1L (Vaccinia virus) [13] was inactive. In addition, the Tm at N1L (Vaccinia virus) [14] was 57.5 °C.
Consider `COc1ccc(CCc2cc(OC)c(O)c(OC)c2)cc1`, for which the IC50 at N1L [1] is 7.5 µM; at N1L [2], 5 µM; on N1L [3], 5 µM. For the same compound, the result at N1L (Vaccinia virus) [4] was inactive. Moreover, the Tm on N1L (Vaccinia virus) [5] is 54.4 °C.
Turning to `Oc1cc(Cc2ccccc2)c(Cc2ccccc2)cc1O`, the IC50 on N1L [1] was 1.8 µM; on N1L [2] it was 0.9 µM; in data set [15], 4.7 µM; in [7] it was 0.6 µM; at N1L [3] it was 0.9 µM; on Bcl-2-like protein 1 it was 8.5 µM. In addition, the Tm at N1L (Vaccinia virus) [10] was 48.6 °C. Also, the result at N1L (Vaccinia virus) [11] was inactive.
As to `Oc1cc(C(c2ccccc2)c2ccccc2)c2ccccc2c1O`, the IC50 on N1L [1] turned out to be 1.9 µM; at N1L [2], 0.6 µM; in data set [7] it was 1.4 µM; on N1L [3] it was 0.6 µM. Further, the outcome at N1L (Vaccinia virus) [6] was Active. Also, the Tm at N1L (Vaccinia virus) [10] was 54.9 °C. Also, the outcome at N1L (Vaccinia virus) [11] was inactive.
In the case of `Oc1ccc(/C=N/c2ccccc2/N=C/c2ccc(O)c(O)c2)cc1O`, the results for the IC50 at N1L [1], on N1L [2] and at N1L [3] were 1.3 µM, 1.2 µM and 1.2 µM, respectively. The selectivity ratio in data set [16] and in data set [17] was 5.6 throughout. In addition, the EC50 with Vaccinia virus [8] was determined as 10.9 µM; with Vaccinia virus [9], 13.2 µM. Besides, the Tm on N1L (Vaccinia virus) [10] turned out to be 52.3 °C. In addition, the result at N1L (Vaccinia virus) [11] was inactive. Also, the Activity entry (in [12]; with HT-1080) was “Non-toxic” in each case.
For `COc1ccc2ccccc2c1-c1c(O)ccc2ccccc12`, the IC50 was found to be 3.6 µM on N1L [1], 1.5 µM on N1L [2] and 1.5 µM on N1L [3].
With `COc1ccc(C(C)c2cc(OC)c(OC)c(OC)c2)cc1` (stereo not given), the IC50 is 6.6 µM at N1L [1], 5.6 µM at N1L [2] and 5.6 µM at N1L [3]. In addition, the selectivity ratio in data set [16] and in data set [17] was 50 in each case. Also, the Activity entry (in data set [12]; in the data set on HT-1080) was “Non-toxic” in each case.
